Active and inactive are the calls of the source. The rule behind the calls is not given here.
Columns and labels:
[1] = target: T1, Estrogen receptor beta (Homo sapiens, UniProt Q92731); assay: Displacement of [3H]-estradiol from human full-length ERbeta after 18 to 24 hrs by competitive radiometric binding assay relative to estradiol
[2] = target: T2, Estrogen receptor (Homo sapiens) (UniProt P03372); assay: Antagonist activity at ERalpha (unknown origin) expressed in human HepG2 cells assessed as inhibition of transcriptional activation after 24 hrs by ERE-luciferase reporter gene assay relative to 17beta-estradiol; type: cell-based
T2 sequence (whole entry): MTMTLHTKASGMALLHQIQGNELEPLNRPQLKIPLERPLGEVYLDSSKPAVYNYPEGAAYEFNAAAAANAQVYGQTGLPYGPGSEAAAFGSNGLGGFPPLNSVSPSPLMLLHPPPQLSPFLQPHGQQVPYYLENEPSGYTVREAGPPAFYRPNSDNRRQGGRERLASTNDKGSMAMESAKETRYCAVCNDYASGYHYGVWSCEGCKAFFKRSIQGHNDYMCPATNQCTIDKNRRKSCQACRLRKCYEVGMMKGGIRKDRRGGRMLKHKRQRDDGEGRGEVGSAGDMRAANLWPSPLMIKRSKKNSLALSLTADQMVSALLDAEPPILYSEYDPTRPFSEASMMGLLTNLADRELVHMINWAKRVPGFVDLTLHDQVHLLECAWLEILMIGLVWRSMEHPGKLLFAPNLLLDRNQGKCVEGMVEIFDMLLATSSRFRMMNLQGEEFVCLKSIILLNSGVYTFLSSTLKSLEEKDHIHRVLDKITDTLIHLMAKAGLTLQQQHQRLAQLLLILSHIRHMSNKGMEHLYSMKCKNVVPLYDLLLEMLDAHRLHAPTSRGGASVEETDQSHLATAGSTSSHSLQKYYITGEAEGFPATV
How it was run: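 Antagonist mode used HepG2 cells cotransfected with a 3×ERE-luciferase reporter plus an ERα expression vector and steroid-deprived in phenol red-free medium with 10% charcoal-dextran-stripped FBS. Cells received 10 nM estradiol together with increasing compound concentrations across a 10 μM to 100 pM dose curve. Luciferase was measured after 24 h and normalized to DMSO (0%) and the top of the E2 curve (100%).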

[3] = target: T2, Estrogen receptor (Homo sapiens); assay: Agonist activity at ERalpha (unknown origin) expressed in human HepG2 cells assessed as transcriptional activation after 24 hrs by ERE-luciferase reporter gene assay relative to 17beta-estradiol; type: cell-based
How it was run: (§1)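 HepG2 cells were cotransfected with a 3×ERE-luciferase reporter (10 μg) plus an ERα or ERβ expression vector (1.6 μg) per 10 cm dish. The next day they were replated at 20 000 cells/well in phenol red-free medium with 10% charcoal-dextran-stripped FBS and held overnight. Cells were then dosed over a 12-point range of 10 μM to 100 pM. Luciferase was read after 24 h, with DMSO set as 0% and the top of the E2 curve as 100%.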

[4] = system: HepG2; assay: Agonist activity at ERalpha (unknown origin) harboring N-terminal AF1 domain deleted mutant expressed in human HepG2 cells assessed as transcriptional activation after 24 hrs by ERE-luciferase reporter gene assay; type: cell-based
[5] = organism: Homo sapiens; assay: Selectivity ratio of RBA for human full length ERbeta to RBA for human full-length ERalpha
[6] = target: T1, Estrogen receptor beta; assay: Agonist activity at ERbeta (unknown origin) expressed in human HepG2 cells assessed as transcriptional activation after 24 hrs by ERE-luciferase reporter gene assay relative to 17beta-estradiol; type: cell-based; how it was run: as §1
[7] = target: T3, Estrogen receptor (Homo sapiens, UniProt P03372); assay: Agonist activity at ERalpha (unknown origin) expressed in human HepG2 cells assessed as transcriptional activation after 24 hrs by ERE-luciferase reporter gene assay; type: cell-based
T3 sequence (P03372 whole entry): T2 sequence (whole entry)
How it was run: (§2)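 HepG2 cells were grown in DMEM with 10% FBS and transfected with a 3×ERE-luciferase reporter plus an ERα or ERβ expression vector. The next day cells were moved to phenol red-free medium with 10% charcoal-dextran-stripped FBS, plated at 20 000 cells/well and left overnight. Ligand was then added as a 12-point dose curve from 10 μM to 100 pM. Luciferase was read after 24 h, normalized to DMSO as 0% and the top of the E2 curve as 100%.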

[8] = target: T1, Estrogen receptor beta; assay: Antagonist activity at ERbeta (unknown origin) expressed in human HepG2 cells assessed as inhibition of 17beta-estradiol-induced transcriptional activation after 24 hrs by ERE-luciferase reporter gene assay; type: cell-based
How it was run: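 ERβ-transfected, steroid-deprived HepG2 cells carrying a 3×ERE-luciferase reporter were co-treated with 10 nM estradiol and test ligand over a range of 10 μM to 100 pM. Luciferase was read after 24 h, with each plate normalized to DMSO (0%) and the maximal E2 response (100%). IC50 and % efficacy were derived from the dose curves.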

[9] = target: T1, Estrogen receptor beta; assay: Agonist activity at ERbeta (unknown origin) expressed in human HepG2 cells assessed as transcriptional activation after 24 hrs by ERE-luciferase reporter gene assay; type: cell-based; how it was run: as §2
[10] = target: T2, Estrogen receptor (Homo sapiens); assay: Displacement of [3H]-estradiol from human full-length ERalpha after 18 to 24 hrs by competitive radiometric binding assay relative to estradiol

T1 sequence (Q92731 whole entry): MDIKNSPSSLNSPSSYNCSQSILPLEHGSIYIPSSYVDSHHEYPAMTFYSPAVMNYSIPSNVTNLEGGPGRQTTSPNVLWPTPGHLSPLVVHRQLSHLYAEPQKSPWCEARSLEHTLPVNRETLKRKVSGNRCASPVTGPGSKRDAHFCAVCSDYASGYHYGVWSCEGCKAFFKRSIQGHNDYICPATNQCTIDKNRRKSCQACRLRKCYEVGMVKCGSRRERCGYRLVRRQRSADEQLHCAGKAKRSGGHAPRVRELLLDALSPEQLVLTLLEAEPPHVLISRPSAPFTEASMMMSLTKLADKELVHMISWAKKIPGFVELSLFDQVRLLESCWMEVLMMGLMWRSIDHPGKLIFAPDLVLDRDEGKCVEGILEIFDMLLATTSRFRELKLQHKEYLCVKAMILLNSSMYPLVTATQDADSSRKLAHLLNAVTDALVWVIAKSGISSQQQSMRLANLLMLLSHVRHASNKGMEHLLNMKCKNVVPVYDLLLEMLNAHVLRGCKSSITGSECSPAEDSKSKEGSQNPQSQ

Oc1ccc(/C(=N\c2ccc(Br)cc2)c2ccc(O)cc2O)cc1
RBA [1]: 70.3% | Efficacy [2]: 111% | Efficacy [3]: 113% | Activity [4]: inactive | Selectivity ratio [5]: 1.1 | Efficacy [6]: 24% | EC50 [7]: 9 nM | IC50 [8]: 100 nM | EC50 [9]: 12500 nM | RBA [10]: 64.6%

Reference: ChEMBL document CHEMBL3232883, “Triaryl-substituted Schiff bases are high-affinity subtype-selective ligands for the estrogen receptor” (J Med Chem, 2014)
